≈ marks a conversion by molar mass, not a printed value. Where a SMILES comes first, the peptide text is derived from it. Bridges are numbered along the chain shown (N, C = ends). [ ]: non-standard residue; d: D form. The star is where a group is joined. X1 = CC[C@H](C)CCCCC(=O)*; Dab = NCC[C@H](N)C(=O)O
Tests used:
Staphylococcus aureus [1] = test: Antibacterial activity against Staphylococcus aureus GIM 1.160 assessed as bacterial growth inhibition incubated for 18 to 24 hrs by microtiter broth dilution method; type: functional; conditions: time 18-24 hrs
How it was run: (§1)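 Log-phase cells (grown overnight at 37 °C, subcultured in MHB) diluted to 10^5 CFU/mL in MHB and mixed 1:1 with serial peptide dilutions prepared in 0.01% acetic acid/0.2% BSA. Incubated 37 °C for 18-24 h. MIC is the lowest concentration giving no growth by OD492. Reported as the average of 3-5 independent experiments.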

Pseudomonas fluorescens = test: Antibacterial activity against Pseudomonas fluorescens CICC 21620 assessed as bacterial growth inhibition incubated for 18 to 24 hrs by microtiter broth dilution method; type: functional; conditions: time 18-24 hrs; how it was run: as §1
Candida albicans = test: Antifungal activity against Candida albicans ATCC 10231 assessed as fungal growth inhibition incubated for 18 to 24 hrs by microtiter broth dilution method; type: functional; conditions: time 18-24 hrs; how it was run: as §1
Staphylococcus aureus [2] = test: Antibacterial activity against Staphylococcus aureus ATCC 29213 assessed as bacterial growth inhibition incubated for 18 to 24 hrs by microtiter broth dilution method; type: functional; conditions: time 18-24 hrs; how it was run: as §1
Erythrocyte = test: Hemolytic activity against human red blood cells assessed as concentration required to cause 10% hemoglobin release measured after 1 hr by microplate reader analysis; type: ADME, cell-based
How it was run: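 Fresh heparinized human RBCs washed three times in 10 mM PBS pH 7.4 and resuspended to about 1% (v/v) (5.4 × 10^8 cells/mL). Mixed 1:1 with peptide in PBS for 1 h at 37 °C, then centrifuged. Supernatant hemoglobin read at A540. PBS set as 0% and 0.1% Triton X-100 as 100% hemolysis. MHC is the concentration causing 10% hemolysis.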

Salmonella paratyphi [3] = test: Antibacterial activity against Salmonella paratyphi C CICC 21512 assessed as bacterial growth inhibition incubated for 18 to 24 hrs by microtiter broth dilution method; type: functional; conditions: Salmonella enterica, time 18-24 hrs
How it was run: (§2)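 Log-phase bacteria grown at 37 °C in MHB, diluted to 10^5 CFU/mL, mixed 1:1 with serial peptide dilutions (peptide diluted in 0.01% acetic acid, 0.2% BSA); 37 °C for 18-24 h. MIC read by OD492 as lowest concentration giving no growth; mean of 3-5 independent experiments.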

Salmonella typhimurium = test: Antibacterial activity against Salmonella typhimurium CMCC 51005 assessed as bacterial growth inhibition incubated for 18 to 24 hrs by microtiter broth dilution method; type: functional, Salmonella enterica subsp. enterica serovar Typhimurium; conditions: Salmonella enterica, time 18-24 hrs; how it was run: as §1
Escherichia coli [4] = test: Antibacterial activity against Escherichia coli O157:H7 CICC 21530 assessed as bacterial growth inhibition incubated for 18 to 24 hrs by microtiter broth dilution method; type: functional; conditions: time 18-24 hrs; how it was run: as §2
Vibrio parahaemolyticus = test: Antibacterial activity against Vibrio parahaemolyticus CICC 21617 assessed as bacterial growth inhibition incubated for 18 to 24 hrs by broth dilution method; type: functional; conditions: time 18-24 hrs; how it was run: as §1
Shigella flexneri = test: Antibacterial activity against Shigella flexneri CMCC 51571 assessed as bacterial growth inhibition incubated for 18 to 24 hrs by microtiter broth dilution method; type: functional; conditions: time 18-24 hrs; how it was run: as §1
Escherichia coli [5] = test: Antibacterial activity against Escherichia coli ATCC 25922 assessed as bacterial growth inhibition incubated for 18 to 24 hrs by microtiter broth dilution method; type: functional; conditions: time 18-24 hrs; how it was run: as §1
Escherichia coli [6] = test: Antibacterial activity against Escherichia coli ATCC 35150 assessed as bacterial growth inhibition incubated for 18 to 24 hrs by microtiter broth dilution method; type: functional; conditions: time 18-24 hrs; how it was run: as §1
Salmonella enterica = test: Antibacterial activity against Salmonella choleraesuis ATCC 13312 assessed as bacterial growth inhibition incubated for 18 to 24 hrs by broth dilution method; type: functional; conditions: time 18-24 hrs; how it was run: as §2
[7] = Therapeutic index, ratio of MHC10 for human RBC to geometric mean of peptide MIC for Escherichia coli O157:H7 CICC 21530; type: toxicity; conditions: human red blood cells (RBC), pooled result: one value given for 11 cell lines, strains, targets or settings, read-out: TI
How it was run: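 Therapeutic index = MHC (peptide concentration giving 10% hemolysis of human RBCs, 1 h, 37 °C, A540) divided by geometric mean of MICs from broth microdilution (10^5 CFU/mL in MHB, 37 °C, 18-24 h, OD492).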

Listeria monocytogenes [8] = test: Antibacterial activity against Listeria monocytogenes CICC 21662 assessed as bacterial growth inhibition incubated for 18 to 24 hrs by microtiter broth dilution method; type: functional; conditions: time 18-24 hrs; how it was run: as §1
Listeria monocytogenes [9] = test: Antibacterial activity against Listeria monocytogenes CICC 21633 assessed as bacterial growth inhibition incubated for 18 to 24 hrs by microtiter broth dilution method; type: functional; conditions: time 18-24 hrs; how it was run: as §1
Bacillus pumilus = test: Antibacterial activity against Bacillus pumilus CMCC 63202 assessed as bacterial growth inhibition incubated for 18 to 24 hrs by microtiter broth dilution method; type: functional; conditions: time 18-24 hrs; how it was run: as §1
Salmonella enteritidis = test: Antibacterial activity against Salmonella enteritidis CICC 21527 assessed as bacterial growth inhibition incubated for 18 to 24 hrs by microtiter broth dilution method; type: functional, Salmonella enterica subsp. enterica serovar Enteritidis; conditions: Salmonella enterica, time 18-24 hrs; how it was run: as §1
Staphylococcus aureus [10] = test: Antibacterial activity against methicillin resistant Staphylococcus aureus ATCC 43300 assessed as bacterial growth inhibition incubated for 18 to 24 hrs by microtiter broth dilution method; type: functional; conditions: time 18-24 hrs; how it was run: as §2
Bacillus cereus = test: Antibacterial activity against Bacillus cereus CMCC 63301 assessed as bacterial growth inhibition incubated for 18 to 24 hrs by microtiter broth dilution method; type: functional; conditions: time 18-24 hrs; how it was run: as §1
Salmonella paratyphi [11] = test: Antibacterial activity against Salmonella paratyphi A CICC 20501 assessed as bacterial growth inhibition incubated for 18 to 24 hrs by microtiter broth dilution method; type: functional, Salmonella enterica subsp. enterica serovar Paratyphi A; conditions: Salmonella enterica, time 18-24 hrs; how it was run: as §2
Micrococcus luteus = test: Antibacterial activity against Micrococcus luteus CMCC 28001 assessed as bacterial growth inhibition incubated for 18 to 24 hrs by microtiter broth dilution method; type: functional; conditions: time 18-24 hrs; how it was run: as §1
[12] = tested on: Salmonella enterica subsp. enterica serovar Paratyphi B; test: Antibacterial activity against Salmonella paratyphi B CICC 21495 assessed as bacterial growth inhibition incubated for 18 to 24 hrs by microtiter broth dilution method; type: functional; conditions: time 18-24 hrs; how it was run: as §2

Row | SMILES | MIC (Staphylococcus aureus [1]) [µM] | MIC (Pseudomonas fluorescens) [µM] | MIC (Candida albicans) [µM] | MHC10 (Erythrocyte) [µM] | MIC (Salmonella paratyphi [3]) [µM] | MIC (Salmonella typhimurium) [µM] | MIC (Escherichia coli [4]) [µM] | MIC (Vibrio parahaemolyticus) [µM] | MIC (Shigella flexneri) [µM] | MIC (Escherichia coli [5]) [µM] | MIC (Escherichia coli [6]) [µM] | MIC (Salmonella enterica) [µM] | MIC (Bacillus pumilus) [µM] | MIC (Salmonella enteritidis) [µM] | MIC (Staphylococcus aureus [10]) [µM] | MIC (Bacillus cereus) [µM] | MIC (Salmonella paratyphi [11]) [µM] | MIC (Micrococcus luteus) [µM] | MIC [12] [µM] | other results
1 | CC[C@H](C)CCCCC(=O)N[C@@H](CCN)C(=O)N[C@H](C(=O)N[C@@H](CCN)C(=O)N[C@H]1CCNC(=O)[C@H]([C@@H](C)O)NC(=O)[C@H](CCN)NC(=O)[C@H](CCN)NC(=O)[C@H](CC(C)C)NC(=O)[C@@H](Cc2ccccc2)NC(=O)[C@H](CCN)NC1=O)[C@@H](C)O (X1-[Dab]T[Dab][Dab][Dab][dF]L[Dab][Dab]T; lactam 4-C) | 49.2 (≈ 59.2 µg/mL) | 49.2 (≈ 59.2 µg/mL) | 49.2 (≈ 59.2 µg/mL) | > 98.34 | 3.07 (≈ 3.69 µg/mL) | 0.77 (≈ 0.927 µg/mL) | 3.07 (≈ 3.69 µg/mL) | 0.77 (≈ 0.927 µg/mL) | 0.77 (≈ 0.927 µg/mL) | 0.38 (≈ 0.457 µg/mL) | 1.54 (≈ 1.85 µg/mL) | 1.54 (≈ 1.85 µg/mL) | 49.2 (≈ 59.2 µg/mL) | 1.54 (≈ 1.85 µg/mL) | > 98.3 | 49.2 (≈ 59.2 µg/mL) | 0.77 (≈ 0.927 µg/mL) | > 98.3 | 1.54 (≈ 1.85 µg/mL) | MIC (Staphylococcus aureus [2]): 49.2 µM (≈ 59.2 µg/mL); selectivity ratio [7]: 165; MIC (Listeria monocytogenes [8]): 24.6 µM (≈ 29.6 µg/mL); MIC (Listeria monocytogenes [9]): 12.3 µM (≈ 14.8 µg/mL)
2 | CN[C@H](CC(C)C)C(=O)N[C@H]1C(=O)N[C@@H](CC(N)=O)C(=O)N[C@H]2C(=O)N[C@H]3C(=O)N[C@H](C(=O)N[C@H](C(=O)O)c4cc(O)cc(O)c4-c4cc3ccc4O)[C@H](O)c3ccc(c(Cl)c3)Oc3cc2cc(c3O[C@@H]2O[C@H](CO)[C@@H](O)[C@H](O)[C@H]2O[C@H]2C[C@](C)(N)[C@H](O)[C@H](C)O2)Oc2ccc(cc2Cl)[C@H]1O [VANCOMYCIN] | 1.38 (≈ 2 µg/mL) | 0.35 (≈ 0.507 µg/mL) | > 88.3 | > 88.32 | 88.3 (≈ 128 µg/mL) | > 88.3 | > 88.3 | 88.3 (≈ 128 µg/mL) | 88.3 (≈ 128 µg/mL) | 88.3 (≈ 128 µg/mL) | > 88.3 | > 88.3 | 0.35 (≈ 0.507 µg/mL) | 44.2 (≈ 64 µg/mL) | 1.38 (≈ 2 µg/mL) | 0.17 (≈ 0.246 µg/mL) | > 88.3 | 0.69 (≈ 1 µg/mL) | 88.3 (≈ 128 µg/mL) | 

From ChEMBL document CHEMBL4765236, “Insights into the Antimicrobial Activity and Cytotoxicity of Engineered α-Helical Peptide Amphiphiles” (J Med Chem, 2016)
